Screens: PubChem, The Scripps Research Institute Molecular Screening Center
NPY2 pot ag: potentiates or activates human NPY-Y2 receptor. P49146. cells expressing NPY-Y2, potentiator/agonist read-out. activation, % at 3.6 µM. 220,000 compounds, 0.45% hits. AID 1359; in the data active means activation above about 27%;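 further: cells stimulated with NPY near EC25 plus isoproterenol at EC100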
Target sequence (P49146 whole entry, looked up): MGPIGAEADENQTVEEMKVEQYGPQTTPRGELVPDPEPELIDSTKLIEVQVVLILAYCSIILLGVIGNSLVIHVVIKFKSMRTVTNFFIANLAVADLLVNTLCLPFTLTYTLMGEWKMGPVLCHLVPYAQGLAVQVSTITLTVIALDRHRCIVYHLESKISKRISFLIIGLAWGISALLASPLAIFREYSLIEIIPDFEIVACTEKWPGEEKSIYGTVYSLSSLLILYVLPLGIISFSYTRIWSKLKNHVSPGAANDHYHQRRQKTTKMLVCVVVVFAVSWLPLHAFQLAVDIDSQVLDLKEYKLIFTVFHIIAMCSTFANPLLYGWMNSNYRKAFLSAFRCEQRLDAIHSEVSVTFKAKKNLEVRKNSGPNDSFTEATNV
S1P4 agonist: activates the human S1P4 receptor | O95977 | 220,000 compounds, 0.35% hits | S1P4-expressing cell line, agonist reporter assay | activation, % at 4.98 µM; in the data active means activation above about 11%
NPY Y2 blocker: antagonists of human neuropeptide Y receptor Y2 | NPY-Y2 expressing cells, antagonist mode | 140,000 compounds, 0.99% hits | AID 793 | P49146 | inhibition, % at 2.7 µM; in the data active means inhibition above about 17%
S1P4 antag: human S1P4 receptor antagonism | S1P4-expressing cells, antagonist mode, reporter read-out | inhibition, % at 4.98 µM | 220,000 compounds, 0.26% hits | AID 1510; in the data active means inhibition above about 29%
NPY Y1 blocker: blocks the human neuropeptide Y Y1 receptor. P25929. HEK293-CNG Y1 cells, membrane potential fluorescence; NPY at EC95, then isoproterenol. inhibition, % at 3.6 µM. 200,000 compounds, 1% hits;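 active means inhibition above the campaign mean inhibition of all tested compounds plus 3 SD, cut at about 20% in these data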
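System: HEK293 cells with Y1 receptor plus CNG channel / Probe or stimulus: NPY 25 nM then isoproterenol 1 µM plus Ro 20-1724 25 µM / Compound: one concentration, 3.6 µM, in 0.4% DMSO / Schedule: compound incubation 1 h at room temperature, readout 45 min post-stimulation / Measured by: membrane potential fluorescence / Read-out: % inhibition of NPY effect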
NPY1 pot ag: potentiators or agonists of human neuropeptide Y receptor Y1; NPY-Y1 expressing cells, potentiator/agonist activation; activation, % at 3.6 µM; 220,000 compounds, 0.37% hits; AID 1304; in the data active means activation above about 33%, passing the limit was not always enough;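 further: cells stimulated with NPY at EC10 then isoproterenol at EC100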
NPY-Y1 pot conf: human NPY-Y1 potentiation or agonism, confirmation; shares compounds with NPY1 pot ag; cell-based NPY-Y1 potentiator/agonist assay; activation, % at 3.6 µM; 280 compounds, 20% hits; AID 1546; in the data active means activation above about 45%;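 further: cells challenged with NPY at its EC10 plus isoproterenol stimulus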
NPY-Y2 counter: potentiates or activates NPY-Y2, counter-screen for NPY-Y1 hits | shares compounds with NPY1 pot ag | HEK293-CNG cells, membrane-potential fluorescence (FLIPR), 1536-well | activation, % at 3.6 µM | 280 compounds, 20% hits; in the data active means activation above about 33%
NPY-Y1 ag: counter-screen for NPY-Y1 potentiators: agonists of human NPY-Y1; shares compounds with NPY1 pot ag; HEK293 Y1-CNGC, membrane potential fluorescence, agonist mode; activation, % at 3.6 µM; 280 compounds, 50% hits;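 active means percent activation above the mean of DMSO-only control wells plus 3 SD of those wells, cut at about 18% in these data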;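 further: cells challenged with isoproterenol plus Ro 20-1724 with no NPY in test wells; Y1 agonism lowers isoproterenol-driven cAMP and reduces probe fluorescence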
NPY-Y2 ag: activates human NPY-Y2, counter-screen for NPY-Y1 hits | 280 compounds, 67% hits | HEK293 Y2-CNGC, membrane potential fluorescence, agonist mode | shares compounds with NPY1 pot ag | activation, % at 3.6 µM | AID 1698;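 active means activation above the solvent-only control wells' mean plus 3 SD, cut at about 11% in these data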;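 further: agonism lowers cAMP so well fluorescence drops in active wells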
CNGC counter: CNG channel inhibition, counter-screen for NPY-Y1 potentiators; HEK293-CNG parental, isoproterenol cAMP, membrane potential fluorescence; 280 compounds, 42% hits; shares compounds with NPY1 pot ag; inhibition, % at 3.6 µM; AID 1704;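 active means inhibition above the mean of stimulated solvent-only control wells plus 3 SD, cut at about 22% in these data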
A number is an active result; 0 = inactive; - = no result shown. Compounds with a hit are over-represented: about 2.4% of the library has one in this group of screens.

SMILES	NPY2 pot ag	S1P4 agonist	NPY Y2 blocker	S1P4 antag	NPY Y1 blocker	NPY1 pot ag	NPY-Y1 pot conf	NPY-Y2 counter	NPY-Y1 ag	NPY-Y2 ag	CNGC counter
CCCN1C(=O)S/C(=C\c2ccc(N3CCOCC3)cc2C)C1=O	0	0	0	0	0	0	-	-	-	-	-
COc1ccc(C)cc1N=Nc1ccc(O)c2ncccc12	0	0	-	0	0	47	49	42	57	53	51
O=C(O)CCS(=O)(=O)c1nc(-c2cccs2)cc(C(F)(F)F)n1	0	0	0	0	0	0	-	-	-	-	-
CC(C)c1ccc2[nH]c(O)c(N=NC(=O)c3cccc(S(=O)(=O)Nc4cccc(Cl)c4)c3)c2c1	0	0	-	0	-	50	0	0	24	28	0
OCCC1CN(CC#Cc2ccccc2)CCN1C1CCCC1 (centres undefined)	0	0	-	0	0	102	0	0	0	0	0
CN(C)S(=O)(=O)c1ccc(S(=O)(=O)N(Cc2ccco2)Cc2ccccc2Cl)cc1	0	0	0	0	0	38	0	0	0	0	0
Cc1cc(C)n2c(SCC(=O)N(CC(C)C)c3c(N)n(CC(C)C)c(=O)[nH]c3=O)nnc2n1	0	0	-	0	0	0	-	-	-	-	-
CCn1cc(C(=O)N2CCc3ccccc32)c(=O)c2cc(S(=O)(=O)N(C)C3CCCCC3)ccc21	0	0	0	0	0	51	0	0	0	0	0
CC(=O)Nc1ccc(S(=O)(=O)NCCC(=O)NCCc2ccc(F)cc2)cc1	0	0	0	0	0	62	0	0	0	0	0
O=C(Nc1ccc(OC(F)F)c(Cl)c1)c1ccccn1	0	0	-	0	0	39	0	0	0	0	0
CC(=O)Oc1ccc2c(c1)O/C(=C\c1ccncc1)C2=O	0	0	-	0	-	0	-	-	-	-	-
Cc1nc(-c2cccc(-c3noc(C)n3)c2)no1	0	0	0	0	0	38	0	0	0	0	0
CC1N(C)c2cc(NC(=O)c3ccco3)c(P(=O)(Nc3ccc([N+](=O)[O-])cc3)N3CCOCC3)cc2C1(C)C (centres undefined)	0	0	-	0	0	37	0	0	0	29	24
CC1CC(C)CN(CCCNC(=O)c2cc3c(=O)[nH]c4ccccc4c3n2C)C1 (centres undefined)	0	0	-	0	0	41	0	0	26	19	0
O=C(N=NC(=O)c1ccc2c(O)n(CC3CCCO3)c(O)c2c1)c1cccnc1 (centres undefined)	0	0	-	0	-	0	-	-	-	-	-
COc1ccc(N(C)S(=O)(=O)c2cccc(C(=O)Nc3nnc(C4CC4)s3)c2)cc1	0	0	-	0	0	38	0	0	41	20	40
COc1cccc(NC(=O)c2ccc(NCCCN3CC(C)CC(C)C3)c([N+](=O)[O-])c2)c1 (centres undefined)	0	0	-	0	0	38	0	0	0	14	31
CCCCCC1(C(=O)OCC)CC(CSC(=N)N)OC1=O (centres undefined)	0	0	-	0	0	0	-	-	-	-	-
O=c1c2ccccc2nnn1Cc1ccc2ccccc2c1	0	0	-	0	0	0	-	-	-	-	-
COc1cccc(NC(=S)NCCc2ccccn2)c1	0	0	-	0	0	0	-	-	-	-	-
COc1cc2c3c(c1)c(N=NC(N)=S)c(O)n3C(C)(C)C=C2C	0	0	-	0	-	55	74	61	47	60	54
Cc1[nH]c2ccccc2c1/C=N\NC(=O)CNc1ccc2c(c1)OCO2	0	0	0	0	0	0	-	-	-	-	-
Cc1ccc(-c2[nH]c3ccccc3c2SCCNC(=O)c2ccc(S(=O)(=O)N3CCOCC3)cc2)cc1	0	0	0	0	0	48	0	0	0	11	0
Cc1oc(S(=O)(=O)N2CCCCC2)cc1NC(=O)Nc1ccc(F)cc1	0	0	-	0	-	0	-	-	-	-	-
CCCn1nnc(NC(=O)C(c2ccccc2)c2ccccc2)n1	0	0	0	0	0	0	-	-	-	-	-
SMILES	NPY2 pot ag	S1P4 agonist	NPY Y2 blocker	S1P4 antag	NPY Y1 blocker	NPY1 pot ag	NPY-Y1 pot conf	NPY-Y2 counter	NPY-Y1 ag	NPY-Y2 ag	CNGC counter
CCC(C)[C@H](NC(=O)Nc1cccc(OC)c1)C(=O)OC (some centres undefined)	0	0	0	0	0	0	-	-	-	-	-
CCOc1ccccc1NC(=O)C1C2C=CC(O2)C1C(=O)O (centres undefined)	0	0	0	0	0	57	0	0	0	0	0
CC(C)Cn1c(N)c(C(=O)COC(=O)c2cnc(Cl)c(Cl)c2)c(=O)n(C)c1=O	0	0	-	0	0	42	0	42	33	24	0
O=C(COC(=O)c1ccncc1)NCc1ccccc1	0	0	0	0	0	0	-	-	-	-	-
N/C(=N\OC(=O)c1ccc(Cl)cc1)c1[nH]ncc1Br	0	0	-	0	-	0	-	-	-	-	-
CCCCn1nnc(NC(=O)C(c2ccccc2)c2ccccc2)n1	0	0	-	0	0	64	0	0	0	0	0
COc1ccc(/C=N\NC(=O)c2cc(O)c(O)c(O)c2)cc1CN1CCN(c2ccc(F)cc2)CC1	0	0	0	0	0	0	-	-	-	-	-
CCN(CC)CCn1c(=S)[nH]c2cc(C(=O)N3CC=C(c4ccccc4)CC3)ccc2c1=O	0	0	-	0	0	0	-	-	-	-	-
Cc1ccc(/C=N/N=C2\SCC(=O)N2CC2CC2)cc1	0	0	-	0	-	0	-	-	-	-	-
Cc1ccc(NC(=O)CC2S/C(=N/N=C/c3c[nH]c4ccccc34)NC2=O)cc1 (centres undefined)	0	0	0	0	0	0	-	-	-	-	-
Cc1cccc(Nc2c(-c3ccc(O)cc3)nc3ncccn23)c1	0	0	-	0	0	40	0	0	0	31	23
CSc1ccc(C2NC(=O)c3c(sc4c3CCN(C)C4)N2)cc1 (centres undefined)	0	0	0	0	0	42	0	0	0	0	0
Cc1[nH]c2ccccc2c1C(=O)CSC(=S)N1CCOCC1	0	0	-	0	-	0	-	-	-	-	-
Cc1ccccc1OCC(O)CN1CCN(CC(O)COc2ccccc2C)CC1 (centres undefined)	0	0	-	0	0	40	0	0	31	16	0
